Columns and labels:
[1] = DPPH free radical scavenging; type: biochemical; conditions: read-out: DPPH scavenging activity IC50; stable DPPH radical; mean ± SE, n = 3
In short: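 Radical-scavenging capacity of the test compounds toward DPPH was measured by a modified Zheleva-Dimitrova procedure. Scavenging activity was recorded and IC50 values were derived from it. Data are mean ± SE, n = 3.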

HepG2 cell line = assay: MTT assay, HepG2; type: cell-based; conditions: for antitumor effect (in words): HepG2, MTT assay, compared to DOX
MCF-7 cell line = assay: MTT assay, MCF-7; type: cell-based; conditions: for antitumor effect (in words): MCF-7, MTT assay, compared to DOX
HCT-116 cell line = assay: MTT assay, HCT-116; type: cell-based; conditions: for antitumor effect (in words): HCT-116, MTT assay, compared to DOX
[2] = system: WI-38 normal cells (human lung fibroblast); assay: MTT assay, WI-38 normal cells; type: cell-based

SMILES	IC50 [1]	antitumor effect (in words) (HepG2 cell line)	antitumor effect (in words) (MCF-7 cell line)	antitumor effect (in words) (HCT-116 cell line)	IC50 (HepG2 cell line; Homo sapiens, HepG2)	IC50 (MCF-7 cell line; Homo sapiens, MCF7)	IC50 (HCT-116 cell line; Homo sapiens, HCT-116)	cytotoxic effect on normal cells (in words) [2]
NC1=NN(c2ccccc2)C(=O)C1/N=N/c1ccc(C(=O)/C=C/c2ccc(O)cc2)cc1 (stereo not drawn) [Compound 3c, 5-Amino-4-((E)-(4-((E)-3-(4-hydroxyphenyl)acryloyl)phenyl)diazenyl)-2-phenyl-2,4-dihydro-3H-pyrazol-3-one]	94.18 ± 0.45 µM	weak effect	weak effect	weak effect	–	–	–	–
NC1=NN(c2ccccc2)C(=O)C1/N=N/c1ccc(C(=O)C=Cc2ccccc2)cc1 (stereo not drawn) [Compound 3a, 5-Amino-4-((E)-(4-cinnamoylphenyl)diazenyl)-2-phenyl-2,4-dihydro-3H-pyrazol-3-one]	21.4 ± 0.17 µM	impressive antitumor effects	impressive antitumor effects	impressive antitumor effects	–	–	–	–
O=C1O[C@H]([C@@H](O)CO)C(O)=C1O [L-ascorbic acid, reference compound]	16.81 ± 0.1 µM	–	–	–	–	–	–	–
NC1=NN(c2ccccc2)C(=O)C1/N=N/c1ccc(C(=O)/C=C/c2ccccc2O)cc1 (stereo not drawn) [Compound 3d, 5-Amino-4-((E)-(4-((E)-3-(2-hydroxyphenyl)acryloyl)phenyl)diazenyl)-2-phenyl-2,4-dihydro-3H-pyrazol-3-one]	48.59 ± 0.28 µM	moderate effect	moderate effect	moderate effect	–	–	–	–
CN(C)c1ccc(/C=C/C(=O)c2ccc(/N=N\C3C(=O)N(c4ccccc4)N=C3N)cc2)cc1 (stereo not drawn) [Compound 3e, 5-Amino-4-((Z)-(4-((E)-3-(4-(dimethylamino)phenyl)acryloyl)phenyl)diazenyl)-2-phenyl-2,4-dihydro-3H-pyrazol-3-one]	32.79 ± 0.21 µM	moderate effect	moderate effect	moderate effect	–	–	–	–
NC1=NN(c2ccccc2)C(=O)C1/N=N/c1ccc(C(=O)C=Cc2ccco2)cc1 (stereo not drawn) [Compound 3f, (E)-3-Amino-4-((4-(3-(furan-2-yl)acryloyl)phenyl)diazenyl)-1-phenyl-1H-pyrazol-5(4H)-one]	27.25 ± 0.19 µM	impressive antitumor effects	impressive antitumor effects	impressive antitumor effects	–	–	–	–
NC1=NN(c2ccccc2)C(=O)C1/N=N/c1ccc(C(=O)/C=C/C=C/c2ccccc2)cc1 (stereo not drawn) [Compound 3g, 5-Amino-2-phenyl-4-((E)-(4-((2E,4E)-5-phenylpenta-2,4-dienoyl)phenyl)diazenyl)-2,4-dihydro-3H-pyrazol-3-one]	73.63 ± 0.39 µM	weak effect	weak effect	weak effect	–	–	–	–
COc1cc(/C=C/C(=O)c2ccc(/N=N/C3C(=O)N(c4ccccc4)N=C3N)cc2)ccc1O (stereo not drawn) [Compound 3b, 5-Amino-4-((E)-(4-((E)-3-(4-hydroxy-3-methoxyphenyl)acryloyl)phenyl)diazenyl)-2-phenyl-2,4-dihydro-3H-pyrazol-3-one]	19.95 ± 0.14 µM	–	–	–	5.03 ± 0.4 µM	3.92 ± 0.2 µM	6.34 ± 0.5 µM	safe toxic profile on normal cells

Source: paper PMC12023741 (RSC Advances, 2025)
